From ChEMBL document CHEMBL3124742, “Synthesis and biological evaluation of new carbohydrate-substituted indenoisoquinoline topoisomerase I inhibitors and improved syntheses of the experimental anticancer agents indotecan (LMP400) and indimitecan (LMP776)” (J Med Chem, 2014) come the findings set out here.

A word on the GI50: it is the concentration that inhibits growth by half. Low readings indicate more potent growth inhibition, high ones less potent growth inhibition. The IC50 is the midpoint of a concentration-inhibition curve.

In test [1] the test system is UACC-62. The test is described as follows: Growth inhibition of human UACC62 cells. The format is functional. The essentials:
(§1)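 NCI-60 five-dose testing, 10^-8 to 10^-4 M, given only to compounds with significant growth inhibition in the 10 μM one-dose screen. Five-dose assay may be repeated.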

Test [2] relates to DU-145. The test is described as follows: Growth inhibition of human DU145 cells. The format is functional. The method in brief:
as §1

Test [3] concerns MCF7. The test is described as follows: Growth inhibition of human MCF7 cells. The format is functional. The method in brief:
as §1

The nature of test [4]: Cytotoxicity against human NCI60 cells assessed as cell growth at 10 uM relative to vehicle-treated control. The format is functional. Particulars: read-out: Activity. The essentials:
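NCI-60 one-dose screen: roughly 60 human cancer cell lines exposed to 10^-5 M (10 μM) compound. Value is growth percent of treated cells relative to vehicle-treated control, averaged across the panel.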

The subject of test [5] is HOP-62. The test is described as follows: Growth inhibition of human HOP62 cells. The format is functional. The essentials: as §1
Test [6] concerns HCT-116. Nature of the test: Growth inhibition of human HCT116 cells. The format is functional. The essentials:
as §1

Test [7] concerns OVCAR-3. Nature of the test: Growth inhibition of human OVCAR3 cells. The format is functional. The method in brief:
as §1

The nature of test [8]: Growth inhibition of human SF539 cells. The format is functional. Particulars: SF-539. The method in brief:
as §1

For test [9], the target named is Tyrosyl-DNA phosphodiesterase 1 (Homo sapiens, UniProt Q9NUW8). Nature of the test: Inhibition of recombinant TDP1 (unknown origin) using N14Y as substrate after 15 mins by PAGE analysis. The essentials: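 Substrate is a 5'-[32P]-labelled single-stranded oligonucleotide with a 3'-phosphotyrosine (N14Y). It is incubated with 5 pM recombinant TDP1 ± test compound for 15 min at room temperature. Read-out is a gel.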
Tyrosyl-DNA phosphodiesterase 1, sequence (Q9NUW8 whole entry): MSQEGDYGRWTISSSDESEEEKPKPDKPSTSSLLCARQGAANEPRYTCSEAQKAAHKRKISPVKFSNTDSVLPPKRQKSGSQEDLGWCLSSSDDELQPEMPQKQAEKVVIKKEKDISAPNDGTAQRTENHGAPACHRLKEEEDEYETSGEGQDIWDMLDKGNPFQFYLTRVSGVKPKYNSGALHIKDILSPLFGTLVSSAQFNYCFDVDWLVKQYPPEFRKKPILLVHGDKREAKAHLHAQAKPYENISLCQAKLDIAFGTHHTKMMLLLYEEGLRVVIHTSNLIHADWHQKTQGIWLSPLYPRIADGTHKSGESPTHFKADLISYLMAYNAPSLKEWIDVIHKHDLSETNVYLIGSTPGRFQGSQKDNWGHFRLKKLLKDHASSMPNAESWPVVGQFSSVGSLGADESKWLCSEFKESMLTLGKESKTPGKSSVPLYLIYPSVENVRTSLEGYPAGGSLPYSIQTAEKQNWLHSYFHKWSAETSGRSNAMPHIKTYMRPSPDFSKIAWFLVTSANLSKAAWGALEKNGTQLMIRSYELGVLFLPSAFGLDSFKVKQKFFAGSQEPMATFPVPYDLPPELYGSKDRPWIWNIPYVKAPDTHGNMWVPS

Test [10] relates to SN12C. Nature of the test: Growth inhibition of human SN12C cells. The format is functional. The method in brief: as §1
The target in test [11] is T1, DNA topoisomerase 1 (Homo sapiens) (UniProt P11387).
T1 sequence (whole entry): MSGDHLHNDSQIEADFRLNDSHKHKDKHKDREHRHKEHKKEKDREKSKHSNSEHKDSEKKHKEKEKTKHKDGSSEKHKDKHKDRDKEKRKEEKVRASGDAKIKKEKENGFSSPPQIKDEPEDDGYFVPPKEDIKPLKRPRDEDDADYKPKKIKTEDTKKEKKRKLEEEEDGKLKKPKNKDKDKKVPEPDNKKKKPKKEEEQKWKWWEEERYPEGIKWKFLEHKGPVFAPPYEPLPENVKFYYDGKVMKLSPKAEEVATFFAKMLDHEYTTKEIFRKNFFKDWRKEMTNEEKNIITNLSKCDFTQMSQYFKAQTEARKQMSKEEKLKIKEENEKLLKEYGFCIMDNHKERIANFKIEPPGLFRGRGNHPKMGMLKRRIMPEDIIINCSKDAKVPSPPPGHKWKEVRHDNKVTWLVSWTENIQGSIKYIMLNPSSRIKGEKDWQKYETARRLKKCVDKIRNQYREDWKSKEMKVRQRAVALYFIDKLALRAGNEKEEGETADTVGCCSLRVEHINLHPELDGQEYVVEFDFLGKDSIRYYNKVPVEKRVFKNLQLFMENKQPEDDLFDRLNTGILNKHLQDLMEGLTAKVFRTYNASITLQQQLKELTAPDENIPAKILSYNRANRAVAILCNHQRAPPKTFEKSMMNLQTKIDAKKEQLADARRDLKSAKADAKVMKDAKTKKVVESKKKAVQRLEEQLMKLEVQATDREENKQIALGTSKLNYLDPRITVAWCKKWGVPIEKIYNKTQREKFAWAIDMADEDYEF
The test is described as follows: Inhibition of recombinant topoisomerase-1 (unknown origin) assessed as inhibition of 3'-[32P]-labeled DNA cleavage at 0.1 to 100 uM after 20 mins by PAGE analysis relative to control.

Each structure is given as a SMILES string. Active and inactive are the calls of the source. The rule behind the calls is not given here.

Regarding `COc1cc2c3c(n(C[C@@H](O)[C@@H](O)[C@H](O)CO)c(=O)c2cc1OC)-c1cc2c(cc1C3=O)OCO2`, the GI50 in test [1] stood at 195 nM; in [2] it was 2510 nM; in test [3] it was 79 nM; in [5], 676 nM; in test [6] it was 891 nM; in [7] it was 794 nM. For the same compound, the results for the GI50 in test [8] and in test [10] were 214 nM and 457 nM, respectively. In addition, the growth at 10 µM in [4] was 34.7%. Besides, the IC50 in [9] was > 111 µM. In addition, the inhibition result in test [11] is “Active”.
